Results: ChEMBL document CHEMBL1156077, “Piperazinyl-glutamate-pyrimidines as potent P2Y12 antagonists for inhibition of platelet aggregation” (Bioorg Med Chem Lett, 2009)
Activity calls are given as the source filed them. The rule behind the calls is not given here.

What was measured:
P2Y purinoceptor 12 [1] = target: T1, P2Y purinoceptor 12 (Homo sapiens, UniProt Q9H244); assay: Binding affinity at human recombinant P2Y12 receptor expressed in CHO cells by radioligand binding assay; type: cell-based
In short: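 Washed membranes from CHO cells transfected with synthetic human P2Y12 gene. Compounds as 7-point threefold dilutions, triplicate, 1 h at room temperature. Nonspecific binding defined with 300 nM 2-MeSADP. Filtered, washed with ice-cold Tris pH 7.4. Single-site fit; IC50 converted to Ki by Cheng–Prusoff, geometric mean of n≥2.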

P2Y purinoceptor 12 [2] = target: T1, P2Y purinoceptor 12; assay: Ratio of compound IC50 to thienopyrimidine IC50 for P2Y12 receptor in human platelet rich plasma assessed as inhibition of ADP-induced platelet aggregation by light transmission aggregometry
In short: (§1)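 Human platelet-rich plasma was pre-incubated 5 min at 37 °C with compound across seven concentrations (10 down to 0.156). Aggregation was started with ADP (20, final) and followed by light transmission at 626 nm for 15 min at 37 °C. Duplicate concentration-response data were read at the 15-min end-point. IC50 was divided by the IC50 of the thienopyrimidine reference run on the same plate.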

P2Y purinoceptor 12 [3] = target: T1, P2Y purinoceptor 12; assay: Ratio of compound IC50 to AZD-6140 IC50 for P2Y12 receptor in human platelet rich plasma assessed as inhibition of ADP-induced platelet aggregation by light transmission aggregometry
In short: as §1, with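 “AZD-6140” for “the thienopyrimidine reference”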

Liver microsomes [4] = assay: Metabolic stability in rat liver microsomes assessed as compound remaining; type: ADME, Microsome
In short: (§2)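 Compounds incubated 30 min with human or rat liver microsomes; percent of parent compound remaining measured.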

Liver microsomes [5] = assay: Metabolic stability in human liver microsomes assessed as compound remaining; type: ADME, Microsome; in short: as §2
CYP1A2 = target: T2, CYP1A2 (Homo sapiens, UniProt P05177); assay: Inhibition of CYP1A2 at 3 uM after 30 mins; type: ADME
T2 sequence (P05177 whole entry): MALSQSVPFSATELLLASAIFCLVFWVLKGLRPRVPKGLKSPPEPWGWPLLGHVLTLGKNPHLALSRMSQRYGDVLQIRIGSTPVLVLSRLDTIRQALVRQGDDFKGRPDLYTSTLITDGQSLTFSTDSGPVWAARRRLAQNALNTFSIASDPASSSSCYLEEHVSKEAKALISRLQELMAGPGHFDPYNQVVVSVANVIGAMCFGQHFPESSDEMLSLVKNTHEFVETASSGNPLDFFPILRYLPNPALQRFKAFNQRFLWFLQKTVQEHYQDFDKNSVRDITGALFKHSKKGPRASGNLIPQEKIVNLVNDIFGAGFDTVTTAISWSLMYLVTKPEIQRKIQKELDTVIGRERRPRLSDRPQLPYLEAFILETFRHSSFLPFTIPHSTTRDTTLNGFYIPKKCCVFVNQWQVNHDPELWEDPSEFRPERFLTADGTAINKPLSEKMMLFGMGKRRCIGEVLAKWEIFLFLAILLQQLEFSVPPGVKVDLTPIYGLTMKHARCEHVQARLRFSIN
In short: (§3)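 Each CYP isoform assayed separately at a single 3 µM compound concentration in duplicate, with at least one isoform-specific positive control inhibitor. Incubation 30 min at 37 °C; end-point measurement gives percent inhibition.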

CYP2C9 = CYP2C9 (Homo sapiens, UniProt P11712); assay: Inhibition of CYP2C9 at 3 uM after 30 mins; type: ADME; in short: as §3
CYP2D6 = CYP2D6 (Homo sapiens, UniProt P10635); assay: Inhibition of CYP2D6 at 3 uM after 30 mins; type: ADME; in short: as §3
CYP3A4 = CYP3A4 (Homo sapiens, UniProt P08684); assay: Inhibition of CYP3A4 at 3 uM after 30 mins; type: ADME; in short: as §3
hERG (KCNH2) = hERG (KCNH2) (Homo sapiens, UniProt Q12809); assay: Displacement of Cy3B-tagged N-desmethyl dofetilide from human ERG expressed in HEK cells at 10 uM after 120 mins; type: cell-based, HEK293; conditions: HEK cells that express human ERG, probe Cy3B-tagged N-desmethyl dofetilide
In short: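 Fluorescence polarization competition assay with HEK-hERG membrane homogenates and Cy3B-tagged N-desmethyl dofetilide tracer. Compound tested at a single 10 µM concentration, 120 min incubation, end-point read for percent inhibition.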

[6] = Effective half life in Sprague-Dawley rat at 2 mg/kg, iv and 5 mg/kg, po; type: ADME, organism-based; conditions: in vivo
[7] = Clearance in Sprague-Dawley rat at 2 mg/kg, iv and 5 mg/kg, po; type: ADME, organism-based; conditions: in vivo
[8] = Volume of distribution at steady state in Sprague-Dawley rat at 2 mg/kg, iv and 5 mg/kg, po; type: ADME, organism-based; conditions: in vivo, read-out: Vdss
[9] = Oral bioavailability in Sprague-Dawley rat at 5 mg/kg; type: ADME, organism-based; conditions: in vivo
[10] = Selectivity for human P2Y12 receptor over P2Y13
[11] = Selectivity for human P2Y12 receptor over P2Y1
P2Y purinoceptor 12 [12] = target: T1, P2Y purinoceptor 12; assay: Binding affinity at human recombinant P2Y12 receptor expressed in CHO cells by radioligand binding assay in presence of 0.4% human serum albumin; type: cell-based
In short: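 Membranes from CHO cells transfected with a synthetic human P2Y12 gene, with 0.4% human serum albumin added to the binding buffer (50 mM Tris, 100 mM NaCl, 1 mM EDTA). Seven-point threefold dilutions were run in triplicate, 1 h at room temperature, then filtered. Ki from IC50 by Cheng-Prusoff.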

CYP3A4, sequence (P08684 whole entry): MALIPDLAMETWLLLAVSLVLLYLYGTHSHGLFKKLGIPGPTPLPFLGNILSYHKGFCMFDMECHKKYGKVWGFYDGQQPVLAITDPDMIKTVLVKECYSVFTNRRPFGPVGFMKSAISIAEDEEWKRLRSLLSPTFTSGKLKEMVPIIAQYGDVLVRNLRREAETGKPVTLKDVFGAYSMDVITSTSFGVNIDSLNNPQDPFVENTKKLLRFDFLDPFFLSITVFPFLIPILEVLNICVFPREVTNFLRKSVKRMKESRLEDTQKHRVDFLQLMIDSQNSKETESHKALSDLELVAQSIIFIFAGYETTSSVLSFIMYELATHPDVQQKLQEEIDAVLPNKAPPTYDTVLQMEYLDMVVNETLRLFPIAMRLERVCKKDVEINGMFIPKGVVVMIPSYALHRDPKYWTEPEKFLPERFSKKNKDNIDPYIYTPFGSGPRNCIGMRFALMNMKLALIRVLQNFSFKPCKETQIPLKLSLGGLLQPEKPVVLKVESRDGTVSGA
T1 sequence (Q9H244 whole entry): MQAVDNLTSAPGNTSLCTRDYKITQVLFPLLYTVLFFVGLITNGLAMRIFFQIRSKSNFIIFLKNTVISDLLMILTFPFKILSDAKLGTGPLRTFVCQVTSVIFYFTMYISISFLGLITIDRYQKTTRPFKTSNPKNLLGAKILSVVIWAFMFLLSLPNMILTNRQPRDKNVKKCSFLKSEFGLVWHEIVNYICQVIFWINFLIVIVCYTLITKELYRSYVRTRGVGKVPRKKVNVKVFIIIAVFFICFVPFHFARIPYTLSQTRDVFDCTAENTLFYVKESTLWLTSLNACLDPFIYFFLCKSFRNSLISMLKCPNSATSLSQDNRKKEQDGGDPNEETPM
CYP2C9, sequence (P11712 whole entry): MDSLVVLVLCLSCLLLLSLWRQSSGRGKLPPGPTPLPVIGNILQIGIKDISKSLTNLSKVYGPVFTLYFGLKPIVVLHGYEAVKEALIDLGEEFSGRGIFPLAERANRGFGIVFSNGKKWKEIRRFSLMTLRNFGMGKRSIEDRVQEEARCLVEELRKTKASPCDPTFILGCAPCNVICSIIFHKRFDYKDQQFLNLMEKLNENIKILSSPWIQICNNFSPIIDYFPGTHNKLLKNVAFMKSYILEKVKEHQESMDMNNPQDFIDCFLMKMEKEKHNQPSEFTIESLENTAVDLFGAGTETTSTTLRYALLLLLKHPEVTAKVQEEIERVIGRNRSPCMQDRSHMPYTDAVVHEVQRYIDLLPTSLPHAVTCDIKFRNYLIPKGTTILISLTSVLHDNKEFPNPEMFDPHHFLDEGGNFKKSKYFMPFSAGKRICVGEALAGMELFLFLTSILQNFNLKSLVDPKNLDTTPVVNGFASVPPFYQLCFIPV
CYP2D6, sequence (P10635 whole entry): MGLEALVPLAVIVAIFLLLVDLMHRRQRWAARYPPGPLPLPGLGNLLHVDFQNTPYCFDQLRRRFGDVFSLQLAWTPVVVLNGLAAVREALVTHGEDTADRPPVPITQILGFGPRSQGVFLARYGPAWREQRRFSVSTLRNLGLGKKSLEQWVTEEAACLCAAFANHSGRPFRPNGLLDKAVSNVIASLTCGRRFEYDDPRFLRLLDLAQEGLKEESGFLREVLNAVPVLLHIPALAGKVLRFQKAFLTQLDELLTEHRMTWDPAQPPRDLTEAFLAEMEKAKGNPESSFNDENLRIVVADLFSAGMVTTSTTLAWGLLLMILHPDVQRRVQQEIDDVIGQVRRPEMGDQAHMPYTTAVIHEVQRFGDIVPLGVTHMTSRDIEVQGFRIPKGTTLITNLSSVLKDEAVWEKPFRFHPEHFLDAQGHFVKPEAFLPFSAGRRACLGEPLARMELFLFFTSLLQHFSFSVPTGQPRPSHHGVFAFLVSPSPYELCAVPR
hERG (KCNH2), sequence (Q12809 whole entry): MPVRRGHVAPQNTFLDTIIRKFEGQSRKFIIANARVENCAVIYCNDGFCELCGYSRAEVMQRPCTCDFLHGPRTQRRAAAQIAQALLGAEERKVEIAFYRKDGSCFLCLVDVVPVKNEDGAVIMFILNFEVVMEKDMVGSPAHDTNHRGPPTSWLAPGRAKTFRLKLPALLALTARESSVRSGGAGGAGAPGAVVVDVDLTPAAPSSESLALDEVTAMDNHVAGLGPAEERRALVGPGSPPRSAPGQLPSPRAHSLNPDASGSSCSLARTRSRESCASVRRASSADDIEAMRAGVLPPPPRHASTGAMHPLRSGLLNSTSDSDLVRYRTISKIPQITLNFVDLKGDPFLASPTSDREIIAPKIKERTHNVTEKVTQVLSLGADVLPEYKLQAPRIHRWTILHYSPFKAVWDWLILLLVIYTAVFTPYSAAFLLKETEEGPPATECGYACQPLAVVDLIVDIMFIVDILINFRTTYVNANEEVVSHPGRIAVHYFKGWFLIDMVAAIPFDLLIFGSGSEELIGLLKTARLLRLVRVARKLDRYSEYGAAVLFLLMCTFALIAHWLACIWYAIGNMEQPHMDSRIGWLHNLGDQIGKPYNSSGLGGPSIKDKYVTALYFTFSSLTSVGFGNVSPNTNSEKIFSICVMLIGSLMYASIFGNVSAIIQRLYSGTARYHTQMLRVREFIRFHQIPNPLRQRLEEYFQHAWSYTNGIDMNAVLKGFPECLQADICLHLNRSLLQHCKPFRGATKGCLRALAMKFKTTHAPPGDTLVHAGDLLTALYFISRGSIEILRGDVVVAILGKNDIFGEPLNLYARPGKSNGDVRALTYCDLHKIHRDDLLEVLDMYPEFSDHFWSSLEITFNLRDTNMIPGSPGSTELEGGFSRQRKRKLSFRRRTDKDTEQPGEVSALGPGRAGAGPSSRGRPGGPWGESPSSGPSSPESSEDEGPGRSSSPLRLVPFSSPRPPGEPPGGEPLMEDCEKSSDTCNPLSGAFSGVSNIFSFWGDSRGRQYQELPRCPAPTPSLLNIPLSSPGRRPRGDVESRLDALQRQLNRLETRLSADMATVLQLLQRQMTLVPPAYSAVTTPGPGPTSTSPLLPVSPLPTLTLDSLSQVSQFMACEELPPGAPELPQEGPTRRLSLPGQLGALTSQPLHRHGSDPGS

Structure (SMILES)	Ki (P2Y purinoceptor 12 [1]) [nM]	Ratio IC50 (P2Y purinoceptor 12 [2])	Ratio IC50 (P2Y purinoceptor 12 [3])	Stability (Liver microsomes [4]) [%]	Stability (Liver microsomes [5]) [%]	inhibition at 0.5 h, 3 µM (CYP1A2) [%]	inhibition at 0.5 h, 3 µM (CYP2C9) [%]	inhibition at 0.5 h, 3 µM (CYP2D6) [%]	inhibition at 0.5 h, 3 µM (CYP3A4) [%]	inhibition at 2 h, 10 µM (hERG (KCNH2)) [%]	half-life [6] [min]	clearance [7] [mL/min/kg]	Vd [8] [L/kg]	bioavailability [9] [%]	fold change (FC) [10]	fold change (FC) [11]	Activity (P2Y purinoceptor 12 [12])
CCCCCOC(=O)N1CCN(C(=O)[C@H](CCC(=O)O)NC(=O)c2nc(-c3ccccc3)cc(N3CCC(CN)CC3)n2)CC1	9.4	0.2	1.2	> 80	> 80	< 25	< 25	< 25	< 25	< 25	12	16	0.28	1	> 340	> 340	–
CCCCCOC(=O)N1CCN(C(=O)[C@H](CCC(=O)O)NC(=O)c2cc(N3CCC(CN)CC3)nc(-c3ccccc3)n2)CC1	3	0.1	0.6	> 80	> 80	< 25	< 25	< 25	< 25	< 25	102	33	4.9	1	> 340	> 340	–
CCCCCOC(=O)N1CCN(C(=O)[C@H](CCC(=O)O)NC(=O)c2cc(N3CCC(CNC)CC3)nc(-c3ccccc3)n2)CC1	1.2	0.1	0.7	> 80	> 80	< 25	< 25	< 25	< 25	< 25	42	31	2	2	> 340	> 340	–
CCCCCOC(=O)N1CCN(C(=O)[C@H](CCC(=O)O)NC(=O)c2cc(N3CCC(CN4CCCC4)CC3)nc(-c3ccccc3)n2)CC1	0.4	0.1	0.7	> 80	> 80	< 25	< 25	< 25	< 25	< 25	18	98	7.7	1	> 340	> 340	–
CCCCCOC(=O)N1CCN(C(=O)[C@H](CCC(=O)O)NC(=O)c2cc(SC3CCCC3)nc(-c3ccccc3)n2)CC1	17	–	–	–	–	–	–	–	–	–	–	–	–	–	> 340	> 340	inactive
CCCCCOC(=O)N1CCN(C(=O)[C@H](CCC(=O)O)NC(=O)c2cc(N3CCC(C(=O)N(CC)CC)CC3)nc(-c3ccccc3)n2)CC1	1.5	0.1	0.6	> 80	> 80	< 25	< 25	< 25	< 25	< 25	24	6	0.21	38	> 340	> 340	–
CCCCCOC(=O)N1CCN(C(=O)[C@H](CCC(=O)O)NC(=O)c2cc(N3CCC(COC)CC3)nc(-c3ccccc3)n2)CC1	8.4	0.4	2.8	> 80	> 80	< 25	< 25	< 25	< 25	< 25	54	14	1.1	61	> 340	> 340	–
CCCCCOC(=O)N1CCN(C(=O)[C@H](CCC(=O)O)NC(=O)c2cc(N3CCC(C(=O)N4CCCC4)CC3)nc(-c3ccccc3)n2)CC1	0.46	0.06	0.4	> 80	> 80	< 25	< 25	< 25	< 25	< 25	48	2	0.2	13	> 340	> 340	–
CCCCOC(=O)N1CCN(C(=O)[C@H](CCC(=O)O)NC(=O)c2cc(N3CCC(C(=O)NCC)CC3)nc(-c3ccccc3)n2)CC1	0.38	0.1	0.6	> 80	> 80	< 25	< 25	< 25	< 25	< 25	6	16	0.3	7	> 340	> 340	–
CCCCCOC(=O)N1CCN(C(=O)[C@H](CCC(=O)O)NC(=O)c2cc(SC3CCCCC3)nc(-c3ccccc3)n2)CC1	70	–	–	–	–	–	–	–	–	–	–	–	–	–	> 340	> 340	inactive
CCCCCOC(=O)N1CCN(C(=O)[C@H](CCC(=O)O)NC(=O)c2cc(SCCO)nc(-c3ccccc3)n2)CC1	4.5	–	–	–	–	–	–	–	–	–	–	–	–	–	> 340	> 340	inactive
CCCCCOC(=O)N1CCN(C(=O)[C@H](CCC(=O)O)NC(=O)c2cc(SC(C)(C)C)nc(-c3ccccc3)n2)CC1	42	–	–	–	–	–	–	–	–	–	–	–	–	–	> 340	> 340	inactive
CCCCCOC(=O)N1CCN(C(=O)[C@H](CCC(=O)O)NC(=O)c2nc(-c3ccccc3)cc(N3CCC(COC)CC3)n2)CC1	12	1.4	9.5	> 80	> 80	< 25	< 25	< 25	< 25	< 25	18	6	0.15	6	> 340	> 340	–
CCCCCOC(=O)N1CCN(C(=O)[C@H](CCC(=O)O)NC(=O)c2cc(N3CCC(C(=O)NCC)CC3)nc(-c3ccccc3)n2)CC1	0.6	0.2	1.5	> 80	> 80	< 25	< 25	< 25	< 25	< 25	18	8	0.2	8	> 340	> 340	–
